# EBI2 antag = antagonists of human EBI2 receptor; P32249; EBI2 beta-arrestin recruitment, luminescence, 7a,25-OHC stimulated; 0.81% of 360,000 active; AID 651636; inhibition, % at 5 µM; in the data active means inhibition above about 38%;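 further: enzyme fragment complementation signal reports receptor beta-arrestin coupling in cells; 0% = agonist plus DMSO wells and 100% = wells without agonist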
# Target sequence (P32249 whole entry, looked up, the tested form may be a part): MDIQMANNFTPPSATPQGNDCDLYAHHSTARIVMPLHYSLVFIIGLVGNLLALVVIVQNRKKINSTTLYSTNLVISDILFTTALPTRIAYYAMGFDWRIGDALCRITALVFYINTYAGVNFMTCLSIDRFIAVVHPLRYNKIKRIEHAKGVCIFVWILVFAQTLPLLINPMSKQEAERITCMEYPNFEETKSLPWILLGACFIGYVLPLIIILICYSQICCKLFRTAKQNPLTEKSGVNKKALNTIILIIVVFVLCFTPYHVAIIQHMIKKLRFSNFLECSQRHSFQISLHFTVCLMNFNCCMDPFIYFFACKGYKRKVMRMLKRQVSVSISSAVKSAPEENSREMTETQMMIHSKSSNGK
# APJ antagonist = antagonists of human APJ apelin receptor; P35414; CHO-K1 APJ beta-arrestin complementation, luminescence; inhibition, % at 20 µM; 0.32% of 330,000 active; AID 2521;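 active means inhibition above about 40% at 20 µM, limit read from the data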;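 further: cells challenged with 10 nM apelin-13 agonist together with compound; plate controls were apelin-13 plus DMSO wells for no effect and DMSO wells lacking apelin-13 for full effect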
# CCR6 antagonist = CCR6 (human) receptor antagonism | P51684 | CHO-K1 CCR6 PathHunter beta-arrestin, luminescence, CCL20-stimulated | inhibition, % at 20 µM | 0.49% of 340,000 active;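 active means compounds whose inhibition of the agonist-driven luminescence signal at 20 µM reaches about 50%, limit read from the data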;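 further: cells stimulated with CCL20 at 14 nM final; plate controls were DMSO with CCL20 for no effect and DMSO without agonist for full effect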
# CXCR6 inh = blocks human CXCR6 beta-arrestin recruitment; O00574; CHO-K1 PathHunter CXCR6 beta-arrestin, luminescence; inhibition, % at 20 µM; 0.36% of 360,000 active; AID 602244; in the data active means inhibition above about 34%, passing the limit was not always enough;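 further: antagonist mode with CXCL16 agonist at 10 nM final; 0% = 10 nM CXCL16 with DMSO and 100% = unstimulated wells without agonist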
# APJ agonist = APJ receptor agonism; P35414; CHO-K1 APJ PathHunter beta-arrestin, luminescence; 0% DMSO wells, 100% apelin; activation, % at 20 µM; 0.11% of 330,000 active;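 active means activation more than six SD over the plate average, tested at 20 µM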;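 further: 0% = DMSO alone and 100% = apelin-13 at 10 nM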
#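 Assay system – PathHunter CHO-K1 APJ (AGTRL-1) beta-arrestin reporter cells · Compound – one dose, 20 µM compound, 1% DMSO · Timing – compound 90 min 25 °C, reagent 1 h · Measured by – luminescence from split beta-galactosidase complementation, Galacton Star/Emerald II substrate · Measure – beta-arrestin recruitment to APJ as agonist activity, luminescent signal · Benchmarks – DMSO vs Apelin-13 10 nM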
# EBI2 conf = confirmation of human EBI2 receptor antagonists; shares compounds with EBI2 antag; EBI2 beta-arrestin luminescence, 7a,25-OHC antagonism; inhibition, % at 5 µM; 29% of 2,400 active;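 active means inhibition of at least 50%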
# EBI2 ag = activates EBI2, counter-screen for EBI2 antagonists; EBI2-expressing cells, agonist mode, luminescence, 60 min; 0% vehicle, 100% 7α,25-dihydroxycholesterol control; 2,400 tested, under 10 active; AID 652000; shares compounds with EBI2 antag; activation, % at 5 µM;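 active means activation of at least 50%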
# bGal cs = inhibits E. coli beta-galactosidase, counter-screen for EBI2 antagonists; shares compounds with EBI2 antag; purified beta-galactosidase, luminescent Galacton Star, 15 min; inhibition, % at 5 µM; 1% of 2,400 active;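 active means replicate-average signal at least 3 plate SD below neutral wells, shown as high inhibition, flagging enzyme-inhibiting false positives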;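 further: 0% = DMSO wells with enzyme and 100% = wells lacking enzyme; higher means stronger loss of beta-gal luminescence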
# * marks the source's active call; other numbers are inactive results; / = not tested or not shown. Hits are enriched below; roughly 1.5% of the tested compounds scored in any of these assays.
SMILES,EBI2 antag,APJ antagonist,CCR6 antagonist,CXCR6 inh,APJ agonist,EBI2 conf,EBI2 ag,bGal cs
O=C(COc1ccc(Cl)cc1)N1CCN(C(=O)c2cccc(F)c2)CC1,86*,1,-7,4,-1,68*,0,-11
Cn1c(=O)c(=O)n(C)c2cc([N+](=O)[O-])c([N+](=O)[O-])cc21,-59,-30,-13,-24,3,/,/,/
COc1ccc(-c2sc3ccc(N4CCOCC4)cc3c2C#CCO)cc1,29,4,-13,-12,2,/,/,/
COc1ccc2cc(C(=O)N3CCN(c4ccc(F)cc4)CC3)[nH]c2c1,64*,-3,-12,-6,-4,50*,-1,-16
CC(C)c1ccc(C(C)NCCS(=O)(=O)c2ccc(Br)cc2)cc1 (stereo not drawn),78*,10,28,6,-3,61*,0,5
Cc1ccc(Oc2nc3ccccn3c(=O)c2/C=C(\C#N)C(=O)Nc2c(C)n(C)n(-c3ccccc3)c2=O)cc1,57*,-4,-9,1,2,62*,0,8
CCCS(=O)(=O)N1CCN(C(=O)COc2ccc(OC)cc2)CC1,62*,-25,-8,1,-2,42,2,11
Cc1oc(-c2ccc(Cl)cc2)cc1C(=O)NC1CCN(Cc2ccccc2)CC1,41*,12,2,-2,-3,18,-1,-13
Cc1cc(NC(=O)c2ccc(Cl)cc2Cl)no1,-3,5,5,-9,1,/,/,/
CC[C@H]1c2[nH]c3ccccc3c2C[C@@H]2C(=O)N(c3ccc(F)cc3)C(=O)N21,49*,-77,9,-10,-2,10,0,-10
COC(=O)[C@@]1(Cc2ccc(F)cc2)[C@H]2c3cc(C(=O)N4CCCC4)n(CCc4c[nH]c5ccccc45)c3C[C@H]2CN1C(=O)c1ccccc1,53*,/,/,11,/,24,0,-8
Clc1ccc(-c2csc3ncnc(Cl)c23)cc1,9,-2,12,4,-3,/,/,/
Cc1cccc(OCCNc2cc(N3CCOCC3)ccc2[N+](=O)[O-])c1,64*,1,22,8,0,48,1,9
Cc1ccc(C2C(C#N)=C(N)Oc3n[nH]c(-c4cccs4)c32)cc1 (stereo not drawn),-4,-9,20,0,1,/,/,/
S=C(NCC1CCCO1)N1CCN(c2nc(-c3ccccc3)cs2)CC1 (stereo not drawn),40*,2,-8,-3,2,22,-1,-8
COc1ccccc1C(CNC(=O)c1cccc(S(=O)(=O)NCc2ccccc2)c1)N(C)C (stereo not drawn),-11,-55,4,-7,-4,/,/,/
O=C(Cn1ncc2c(=O)oc3ccccc3c21)N(Cc1ccco1)C1CCCCC1,56*,8,3,0,-1,29,0,9
CN(CCOc1ccccc1)C(=O)C1CCC(=O)N(CCc2ccc(Cl)cc2)C1 (stereo not drawn),54*,-11,14,1,0,39,1,-2
COc1ccc(C2c3ccc(O)cc3Oc3ncn4nc(-c5ccccn5)nc4c32)cc1OC (stereo not drawn),38,-16,9,1,-7,/,/,/
CCOC(=O)C1CCN(C2CCN(C(=O)c3oc4c(F)cccc4c3C)CC2)CC1,33,2,0,-3,0,/,/,/
O=C(NCCc1c[nH]c2ccccc12)C(=O)NCC(c1ccco1)N1CCN(c2ccccc2)CC1 (stereo not drawn),36*,5,18,3,0,14,1,2
Cc1ccc(OCC(=O)N2CCN(C(=O)CCC3CCCC3)CC2)cc1,81*,7,8,4,-6,61*,-1,-7
CCN=c1scc(-c2ccc3c(c2)NC(=O)CO3)n1N=C1CCCC1,-1,15,16,2,-1,/,/,/
O=C(C[C@H]1CC[C@H]2[C@@H](COC[C@@H](O)CN2S(=O)(=O)c2ccc(F)cc2)O1)N[C@@H]1CCN(Cc2ccccc2)C1,0,/,/,/,/,/,/,/
COCCn1c(C)c(C)c2c(NCCc3ccccc3)ncnc21,10,2,-6,0,-3,/,/,/
SMILES,EBI2 antag,APJ antagonist,CCR6 antagonist,CXCR6 inh,APJ agonist,EBI2 conf,EBI2 ag,bGal cs
CCCCCCN1C[C@H](n2cc(C3CC3)nn2)[C@@H](O)C[C@@H]1c1ccccc1,-3,/,/,-11,/,/,/,/
CC(C)CNc1ncnc2c1ncn2[C@H]1CN(Cc2ccc(-c3ccccc3)cc2)C[C@@H](CO)O1,-5,/,/,-5,/,/,/,/
COc1cc(C(=O)NC(=S)N(CCC#N)Cc2cccnc2)cc(OC)c1OC,-14,6,3,-4,-1,/,/,/
COc1ccc(S(=O)(=O)NC(C)C(=O)Nc2ccc3c(c2)OCO3)cc1OC (stereo not drawn),-5,7,8,-3,-1,/,/,/
Cc1cc(C)c2c(=O)n(CC(=O)Nc3cccc(F)c3)sc2n1,11,-33,30,10,-1,/,/,/
COc1ccc(OCCN2CCC(C(=O)NC(c3ccc(Cl)cc3)c3ncccc3C)CC2)cc1 (stereo not drawn),55*,/,/,6,/,17,-2,-14
CCOC(=O)C1CCCN(C(=O)c2ccco2)C1 (stereo not drawn),-13,13,2,-1,-5,/,/,/
CN(C)CCCN(C(=O)CCSc1ccccc1)c1nc2cc3c(cc2s1)OCO3,14,14,29,-4,-4,/,/,/
CCOc1cccc(-c2nn(-c3ccccc3)cc2/C=C(/C#N)C(=O)NCCCn2ccnc2)c1,40*,-8,3,6,-1,14,1,8
COc1cccc(-c2cccc(NC(=O)C3CCN(Cc4cccc(C)n4)CC3)c2)c1,-17,1,2,-2,5,/,/,/
CSc1ccc(/C=N/NC(=O)CN2CCN(Cc3ccc(C)cc3)CC2)cc1,45*,12,7,-8,-2,36,1,6
Cc1ccc(C2=CC(=O)C[C@H](c3ccc4c(c3)OCO4)C2)cc1,48*,2,18,4,-1,37,1,10
Cc1cccc(/C=N/n2c(C)nc3ccccc3c2=O)c1,0,21,14,2,-2,/,/,/
Cc1ccc(OCCCC(=O)N2CCN(S(=O)(=O)c3cccc(F)c3)CC2)cc1,53*,-60,15,6,-6,13,-1,-14
CC(C)(C)c1ccc(C(=O)N2CCC(C(=O)c3ccccc3)CC2)cc1,12,-2,7,-1,-1,/,/,/
N#CCCn1nc(-c2ccc([N+](=O)[O-])cc2)cc1Nc1ccccc1NC(=O)C(F)(F)F,0,-6,6,-9,-4,/,/,/
COc1cc(C=C2C(=O)OC(c3ccccc3)OC2=O)cc(Br)c1O (stereo not drawn),-2,5,16,5,0,/,/,/
Cc1ccc2nc(-c3ccc(Cl)cc3)c(Cc3cccc(Cl)c3)n2c1,31,/,/,20,/,/,/,/
